Marks after values point to notes of the source that are not given here.
Legend:
FHC = assay: Cytotoxicity assay; assay type: cell-based, human; details: 72 h
HCT116 = assay: Cytotoxicity assay; assay type: cell-based, human
RKO = assay: Cytotoxicity assay; assay type: cell-based, human; details: 72 h
LS174T = assay: Cytotoxicity assay; assay type: cell-based, human; details: 72 h
LoVo = assay: Cytotoxicity assay; assay type: cell-based, human; details: 72 h
Colo205 = assay: Cytotoxicity assay; assay type: cell-based, human
DLD-1 = assay: Cytotoxicity assay; assay type: cell-based, human
HT-29 = assay: Cytotoxicity assay; assay type: cell-based, human
SW620 = assay: Cytotoxicity assay; assay type: cell-based, human
RKO-E6 = assay: Cytotoxicity assay; assay type: cell-based, human; details: RKO-E6 (p53-KO), 72 h
H3347 = assay: Cytotoxicity assay; assay type: cell-based, human; details: H3347, 72 h
[1] = Toxicology examination: serum biochemistry; assay type: in vivo; details: ICR mice, 5-FU 50 mg/kg i.p., SL-1 30, oxaliplatin 7.5, cisplatin 7.5 mg/kg i.v.
Caco-2 = assay: Cytotoxicity assay; assay type: cell-based; details: Homo sapiens, Caco-2, 72 h
CRC cell lines = assay: Cytotoxicity, panel of CRC cell lines; assay type: cell-based; details: Homo sapiens, read-out: IC50 values in CRC cell lines
[2] = system: pGL4-WT and pGL4-MT luciferase reporters in RKO cells; assay: Luciferase reporter assay; assay type: cell-based, human; details: SL-1 for 2 h
pEGFP-N1 plasmid DNA = assay: Alkaline agarose gel shift assay; assay type: biochemical; details: 37°C, 2 h
RKO cells [3] = assay: Comet and modified comet assays; assay type: cell-based, human; details: 24 h, SL-1 0.75 μM, 5-FU […], alone or combined
Method in brief: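 RKO cells were exposed to the test compound and/or 5-FU for 24 h and then processed by comet assay. The read-out was tail moment, reported as means ± SD (n = 3) and compared by Student's t test. Synergy on tail moment was expressed as a combination index (CI).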

RKO cells [4] = assay: Annexin V staining assay; assay type: cell-based, human
RKO xenografts = assay: Anticancer activity in xenograft mouse model; assay type: in vivo, nude mice
[5] = Toxicology examination: complete blood counts; assay type: in vivo; details: ICR mice, 5-FU 50 mg/kg i.p., SL-1 30, oxaliplatin 7.5, cisplatin 7.5 mg/kg i.v.
[6] = Toxicology examination: histopathology of kidney and liver; assay type: in vivo; details: ICR mice
[7] = system: breast carcinoma MX-1 xenografts; details: cited from earlier work

O=C1[O][Pt]2([NH][C@@H]3CCCC[C@H]3[NH]2)[O]C1=O [Oxaliplatin, oxaliplatin]
IC50 (FHC; FHC normal fetal colonic epithelial cells): 19.7 ± 2.21 µM
IC50 (HCT116; HCT116 (p53-WT), 72 h): 1.78 ± 0.11 µM
IC50 (RKO; RKO (p53-WT)): 0.62 ± 0.02 µM
IC50 (LS174T; LS174T (p53-WT)): > 50 µM
IC50 (LoVo; LoVo (p53-WT)): 1.65 ± 0.21 µM
IC50 (Colo205; Colo205 (p53-WT), 72 h): 2.26 ± 0.78 µM
IC50 (DLD-1; DLD-1 (p53-MT), 72 h): 1.62 ± 0.06 µM
IC50 (HT-29; HT-29 (p53-MT), 72 h): 1.92 ± 0.81 µM
IC50 (SW620; SW620 (p53-MT), 72 h): 7.62 ± 3.12 µM
IC50 (RKO-E6): 10.3 ± 3.39 µM
IC50 (H3347): 2.55 ± 0.73 µM
ALP ([1]; 2 days): 498.33 ± 63.91 U/l
ALT ([1]; 2 days): 28.00 ± 1.73 U/l
AST ([1]; 2 days): 76.67 ± 16.47 U/l
BUN ([1]; 2 days): 20.27 ± 3.32 mg/dL
CRE ([1]; 2 days): 0.27 ± 0.06 mg/dL
GLU ([1]; 2 days): 153.67 ± 88.22 mg/dL
ALP ([1]; 14 days): 245.5 ± 35.07 U/l
BUN ([1]; 14 days): 21.35 ± 5.07 mg/dL
CRE ([1]; 14 days): 0.13 ± 0.05 mg/dL
GLU ([1]; 14 days): 268.25 ± 61.43 mg/dL
GOT/AST ([1]; 14 days): 47.25 ± 7.13 U/l
GPT/ALT ([1]; 14 days): 29.50 ± 5.74 U/l

Cc1cc(NNC(=O)Nc2ccc(N(CCCl)CCCl)cc2)c2cc3c(cc2n1)OCO3 [SL-1, N-{4-[Bis(2-chloroethyl)amino]phenyl}-2-(6-methyl[1,3]-dioxolo[4,5-g]quinolin-8-yl)-hydrazinecarboxamide]
IC50 (FHC; Homo sapiens, FHC): 71.5 ± 8.36 µM
IC50 (HCT116; Homo sapiens, HCT-116, 72 h): 0.34 ± 0.06 µM
IC50 (RKO; Homo sapiens, RKO): 0.2 ± 0.08 µM
IC50 (LS174T; Homo sapiens, LS174T): 4.55 ± 1.01 µM
IC50 (LoVo; Homo sapiens, LoVo): 0.61 ± 0.03 µM
IC50 (Colo205; Homo sapiens, COLO 205, 72 h): 0.46 ± 0.1 µM
IC50 (DLD-1; Homo sapiens, DLD-1, 72 h): 0.36 ± 0.07 µM
IC50 (HT-29; Homo sapiens, HT-29, 72 h): 0.53 ± 0.11 µM
IC50 (SW620; Homo sapiens, SW-620, 72 h): 0.14 ± 0.06 µM
IC50 (Caco-2): 5.49 ± 3.07 µM
IC50 (H3347; Homo sapiens): 0.23 ± 0.03 µM
IC50 (CRC cell lines): 0.14 to 5.49 µM
inhibition of luciferase reporter activity, pGL4-WT vs pGL4-MT [2]: inhibited the reporter activity of pGL4-WT more effectively than that of pGL4-MT
concentration that induced moderate levels of ICLs (pEGFP-N1 plasmid DNA): 0.05 µM
tail moment (RKO cells [3]): 5.4 ± 0.8 μm
mode of cell death (RKO cells [4]): primarily triggered apoptosis
tumor suppression (RKO xenografts; RKO xenograft (Figure 6A), SL-1 30 mg/kg Q2D×7 i.v., oxaliplatin 7.5 mg/kg, 5-FU 50 mg/kg): 61.8%
tumor growth suppression (RKO xenografts; RKO xenograft, nude mice, day 29, SL-1 30 mg/kg i.v. every other day 7 times): approximately 65%
BASO ([5]; 2 days): 0.00 ± 0.00 10^9/l
EO ([5]; 2 days): 0.09 ± 0.03 10^9/l
HCT ([5]; 2 days): 38.32 ± 3.18%
HGB ([5]; 2 days): 12.34 ± 1.35 g/dL
LYMPH ([5]; 2 days): 3.55 ± 0.98 10^9/l
MCH ([5]; 2 days): 15.88 ± 0.48 pg
MCHC ([5]; 2 days): 25.86 ± 1.72 g/dL
MCV ([5]; 2 days): 58.18 ± 3.66 fL
MONO ([5]; 2 days): 0.05 ± 0.03 10^9/l
NEUT ([5]; 2 days): 0.54 ± 0.20 10^9/l
PLT ([5]; 2 days): 1742.40 ± 273.56 10^9/l
RBC ([5]; 2 days): 7.80 ± 1.03 10^12/l
WBC ([5]; 2 days): 4.81 ± 1.00 10^9/l
BASO ([5]; 14 days): 0.01 ± 0.01 10^9/l
EO ([5]; 14 days): 0.13 ± 0.05 10^9/l
HCT ([5]; 14 days): 46.28 ± 2.32%
HGB ([5]; 14 days): 13.36 ± 0.74 g/dL
LYMPH ([5]; 14 days): 4.17 ± 1.28 10^9/l
MCH ([5]; 14 days): 15.58 ± 0.47 pg
MCHC ([5]; 14 days): 28.84 ± 0.57 g/dL
MCV ([5]; 14 days): 53.96 ± 1.92 fL
MONO ([5]; 14 days): 0.12 ± 0.15 10^9/l
NEUT ([5]; 14 days): 1.08 ± 0.36 10^9/l
PLT ([5]; 14 days): 838.80 ± 57.98 10^9/l
RBC ([5]; 14 days): 8.60 ± 0.68 10^12/l
WBC ([5]; 14 days): 5.50 ± 1.64 10^9/l
ALP ([1]; 2 days): 331.75 ± 27.94 U/l
ALT ([1]; 2 days): 24.50 ± 2.17 U/l
AST ([1]; 2 days): 49.00 ± 3.24 U/l
BUN ([1]; 2 days): 23.05 ± 2.22 mg/dL
CRE ([1]; 2 days): 0.20 ± 0.00 mg/dL
GLU ([1]; 2 days): 466.50 ± 146.80 mg/dL
ALP ([1]; 14 days): 231.00 ± 85.33 U/l
BUN ([1]; 14 days): 20.05 ± 2.37 mg/dL
CRE ([1]; 14 days): 0.17 ± 0.06 mg/dL
GLU ([1]; 14 days): 219.75 ± 35.85 mg/dL
GOT/AST ([1]; 14 days): 47.50 ± 1.29 U/l
GPT/ALT ([1]; 14 days): 22.00 ± 8.04 U/l
liver histopathology ([6]; 2-day test): liver damage was insignificant
kidney histopathology ([6]; 2 days after single dose): insignificant morphological injury in the kidney
histopathological examination, overall ([6]; SL-1 30 mg/kg i.v.): no obvious nephrotoxicity or hepatotoxicity
growth of breast carcinoma MX-1 xenografts [7]: complete tumor remission

O=c1[nH]cc(F)c(=O)[nH]1 [5-FU, 5-fluorouracil]
IC50 (FHC; Homo sapiens, FHC): 21.9 ± 2.49 µM
IC50 (HCT116; Homo sapiens, HCT-116, 72 h): 2.88 ± 0.33 µM
IC50 (RKO; Homo sapiens, RKO): 6.15 ± 1.63 µM
IC50 (LS174T; Homo sapiens, LS174T): 18.6 ± 0.26 µM
IC50 (LoVo; Homo sapiens, LoVo): 25.8 ± 0.74 µM
IC50 (Colo205; Homo sapiens, COLO 205, 72 h): 6.8 ± 3.05 µM
IC50 (DLD-1; Homo sapiens, DLD-1, 72 h): 16.9 ± 5.3 µM
IC50 (HT-29; Homo sapiens, HT-29, 72 h): 2.27 ± 0.41 µM
IC50 (SW620; Homo sapiens, SW-620, 72 h): 18.5 ± 4.05 µM
IC50 (Caco-2): > 50 µM
IC50 (H3347; Homo sapiens): 5.89 ± 0.5 µM
tail moment (RKO cells [3]): 3.9 ± 0.4 μm
mode of cell death (RKO cells [4]): mainly caused necrotic cell death
BASO ([5]; 2 days): 0.01 ± 0.01 10^9/l
EO ([5]; 2 days): 0.06 ± 0.01* 10^9/l
HCT ([5]; 2 days): 27.94 ± 3.75 %
HGB ([5]; 2 days): 10.58 ± 2.62 g/dL
LYMPH ([5]; 2 days): 4.22 ± 0.45 10^9/l
MCH ([5]; 2 days): 14.94 ± 3.04 pg
MCHC ([5]; 2 days): 27.50 ± 4.71 g/dL
MCV ([5]; 2 days): 57.06 ± 3.75 fL
MONO ([5]; 2 days): 0.02 ± 0.01 10^9/l
NEUT ([5]; 2 days): 0.78 ± 0.40 10^9/l
PLT ([5]; 2 days): 873.00 ± 141.40** 10^9/l
RBC ([5]; 2 days): 4.98 ± 1.72* 10^12/l
WBC ([5]; 2 days): 5.09 ± 0.23 10^9/l
BASO ([5]; 14 days): 0.01 ± 0.01 10^9/l
EO ([5]; 14 days): 0.08 ± 0.01*** 10^9/l
HCT ([5]; 14 days): 45.53 ± 1.61 %
HGB ([5]; 14 days): 13.08 ± 0.25 g/dL
LYMPH ([5]; 14 days): 2.62 ± 0.94 10^9/l
MCH ([5]; 14 days): 16.25 ± 0.35 pg
MCHC ([5]; 14 days): 28.73 ± 0.48 g/dL
MCV ([5]; 14 days): 56.48 ± 1.73 fL
MONO ([5]; 14 days): 0.06 ± 0.10 10^9/l
NEUT ([5]; 14 days): 0.64 ± 0.17 10^9/l
PLT ([5]; 14 days): 745.75 ± 116.31* 10^9/l
RBC ([5]; 14 days): 8.06 ± 0.24*** 10^12/l
WBC ([5]; 14 days): 3.40 ± 1.21 10^9/l
ALP ([1]; 2 days): 359.25 ± 72.22 U/l
ALT ([1]; 2 days): 23.25 ± 4.97 U/l
AST ([1]; 2 days): 63.50 ± 13.24 U/l
BUN ([1]; 2 days): 23.65 ± 1.50 mg/dL
CRE ([1]; 2 days): 0.23 ± 0.1 mg/dL
GLU ([1]; 2 days): 577.25 ± 36.55 mg/dL
ALP ([1]; 14 days): 177.50 ± 119.69 U/l
BUN ([1]; 14 days): 22.20 ± 3.42 mg/dL
CRE ([1]; 14 days): 0.25 ± 0.10 mg/dL
GLU ([1]; 14 days): 244.00 ± 86.63 mg/dL
GOT/AST ([1]; 14 days): 53.00 ± 3.56 U/l
GPT/ALT ([1]; 14 days): 46.50 ± 7.85 U/l
